Assay results gathered from unrelated publications.
Target: Tyrosine-protein kinase ZAP-70 (ZAP70, Homo sapiens, UniProt P43403)
One construct used (P43403 1-619): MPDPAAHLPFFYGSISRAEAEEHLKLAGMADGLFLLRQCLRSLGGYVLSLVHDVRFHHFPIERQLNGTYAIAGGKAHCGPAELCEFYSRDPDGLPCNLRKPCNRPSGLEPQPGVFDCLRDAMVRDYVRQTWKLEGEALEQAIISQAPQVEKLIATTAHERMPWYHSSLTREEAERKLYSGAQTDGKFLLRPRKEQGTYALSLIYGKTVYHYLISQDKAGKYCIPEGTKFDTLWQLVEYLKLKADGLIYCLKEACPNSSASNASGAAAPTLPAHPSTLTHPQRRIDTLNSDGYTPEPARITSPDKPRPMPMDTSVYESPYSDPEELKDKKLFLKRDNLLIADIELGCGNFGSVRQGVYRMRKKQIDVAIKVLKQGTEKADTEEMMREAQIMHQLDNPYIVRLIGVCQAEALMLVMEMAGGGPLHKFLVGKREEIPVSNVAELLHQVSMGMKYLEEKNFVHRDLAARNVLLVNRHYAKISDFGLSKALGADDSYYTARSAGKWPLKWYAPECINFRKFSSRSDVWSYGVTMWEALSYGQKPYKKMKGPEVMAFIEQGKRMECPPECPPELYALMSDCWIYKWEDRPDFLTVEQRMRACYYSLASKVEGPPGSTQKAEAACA

CC/C(=N\NC(=O)NCc1cccc(O)c1)c1ccc(O)c(C)c1O
inhibition (enzyme activity, inhibitor; 0.1 µM): -2.1%

COc1cc(/C=C/C(=O)CC(=O)/C=C/c2ccc(O)c(OC)c2)ccc1O
activity vs control (enzyme activity, inhibitor; 1 µM): 108%

CC(=O)N1CCC(c2ccc(C(=O)NC(=N)N)cc2C(F)(F)F)CC1
remaining binding (cell-free assay, competition with immobilised ligand; 1 µM): 100%

CCN(CC)c1ccc(C2=NNC(=O)CC2C)cc1[N+](=O)[O-] (stereo not shown)
remaining activity (enzyme activity, inhibitor; 10 µM): 67%

CCOc1cc(-c2nncn2C)ccc1Nc1ncc2cc(C)nc(NCC(C)(C)C)c2n1
inhibition (enzyme activity, inhibitor, FRET; 1 µM): < 15%

O=C(CSc1nc2nccnc2c(=O)n1CCc1ccccc1)Nc1nccs1
inhibition (enzyme activity, inhibitor; 10 µM): 14%

CCCOc1ccc(OC)c(F)c1C(=O)c1ccc(C(=O)N[C@@H]2CNC[C@H]2NC(=O)c2ccc3[nH]ncc3c2)cc1
remaining activity (enzyme activity, inhibitor; 10 µM): 90%

CNC(=O)c1cc(Oc2ccc(NC(=O)Nc3ccc(Cl)c(C(F)(F)F)c3)cc2)ccn1
inhibition (enzyme activity, inhibitor; 10 µM): -42%

CC(C)(O)[C@H]1CC[C@H](Nc2ccc3ncc(-c4cccc(C(F)(F)F)c4)n3n2)CC1
remaining activity (enzyme activity, inhibitor; 1 µM): 93.4%

CN1CC(Oc2cnc(C#N)cc2-c2ccn3nc(NC(=O)C4CC4)cc3c2)C1
inhibition (enzyme activity, inhibitor; 1 µM): 8%

COc1ccc2c(c1)O[C@H](c1ccc(OC)c(OC)c1)C[C@@H]2NC(=O)C1(c2ccc3c(c2)OC(F)(F)O3)CC1
remaining binding (cell-free assay, competition with immobilised ligand; 1 µM): 93%

CC(C)(C)c1nc(-c2cccc(NS(=O)(=O)c3c(F)cccc3F)c2F)c(-c2ccnc(N)n2)s1
remaining activity (enzyme activity, inhibitor, radiometric; 1 µM): 92%

CNCc1ccc(-c2cc(-c3nc(-c4ccc(S(=O)(=O)C(C)C)cc4)cnc3N)on2)cc1
inhibition (enzyme activity, inhibitor; 0.4 µM): 0%

CCN(CC)CCNC(=O)c1c(C)[nH]c(/C=C2\C(=O)Nc3ccc(F)cc32)c1C
inhibition (enzyme activity, inhibitor; 0.3 µM): 2%

FC(F)(F)Oc1cccc(-c2cnc3ccc(-c4ccncc4)nn23)c1
activity vs control (enzyme activity, inhibitor, radiometric; 5 µM): 104%

COc1cc2ncnc(Nc3ccc(Oc4ccccc4)c(C)c3C)c2cc1OC
inhibition (enzyme activity, inhibitor; 1 µM): -2%

C[C@H](c1ccc(F)cc1)N(Cc1cccc(C(=O)O)c1)C(=O)c1cnc2ccccc2c1
remaining binding (cell-free assay, competition with immobilised ligand; 1 µM): 96%

Cc1[nH]c(/C=C2\C(=O)Nc3ccc(F)cc32)c(C)c1C(=O)N[C@H]1CCN(C(=O)N(C)C)C1
remaining activity (enzyme activity, inhibitor; 0.1 µM): 105%

Cc1ccc(C(=O)Nc2ccc(CN3CCN(C)CC3)c(C(F)(F)F)c2)cc1C#Cc1cnc2cccnn12
remaining activity (enzyme activity, inhibitor; 23.5 nM): 99%

COc1cc2ncnc(Nc3ccc(F)c(Cl)c3)c2cc1OCCCN1CCOCC1
remaining signal (cell-free assay; 0.5 µM): 96.5%

COc1cc(-c2cn(C3CCc4ccccc4N(CC(F)(F)F)C3=O)nn2)ccc1-n1ccc(C)n1 (stereo not shown)
remaining binding (cell-free assay, competition with immobilised ligand; 1 µM): 82%

COc1cc(Nc2cnc(C#N)c(O[C@H](C)CN(C)C)n2)ncc1-c1cnn(C)c1
remaining activity (enzyme activity, inhibitor, radiometric; 10 µM): 103%

O=C(N[C@H]1CCCCC/C=C\C2C[C@@]2(C(=O)O)NC(=O)[C@@H]2C[C@@H](Oc3ccncc3)CN2C1=O)OC1CCCC1 (stereo partly shown)
remaining binding (binding, competition with immobilised ligand; 1 µM): 96%

COc1cc(Cl)c(C(=O)N[C@@H](CN[C@H]2CC[C@@H](N)CC2)Cc2ccc(C#N)cc2)cc1-c1ccc(CN[C@H](C)c2ccc(C)cc2)o1
remaining activity (enzyme activity, inhibitor; 1 µM): 93%

Cc1ccc(Nc2nccc(N(C)c3ccc4c(C)n(C)nc4c3)n2)cc1S(N)(=O)=O
remaining activity (enzyme activity, inhibitor; 0.5 µM): 92.6%

O=C(NS(=O)(=O)c1ccc(NCC2CCOCC2)c([N+](=O)[O-])c1)c1ccc(N2CCN(Cc3ccc(C(F)(F)F)cc3-c3ccc(Cl)cc3)CC2)cc1Oc1cnc2[nH]ccc2c1
remaining binding (cell-free assay, competition with immobilised ligand; 1 µM): 82%

N#CCCc1ccc2c(c1)-c1[nH]c3ccc([N+](=O)[O-])cc3c1CC(=O)N2
remaining signal (cell-free assay; 0.5 µM): 106%

Cc1noc([C@H]2C[C@@H](c3ccc(C(F)(F)F)cc3)CN(C(=O)N3CCS(=O)(=O)C3)C2)n1
remaining binding (cell-free assay, competition with immobilised ligand; 1 µM): 100%

O=C(Nc1cnn(-c2csc(C(=O)NC3COC3)c2)c1)Nc1ccccc1Cl
remaining activity (enzyme activity, inhibitor; 5 µM): 102%

CS(=O)(=O)N1CCCC(NC(=O)[C@H](CCC2CCCCC2)NC(=O)c2ccc(CNc3ncnc4c3nnn4-c3ccccc3)cc2)C1 (stereo partly shown)
remaining binding (cell-free assay, competition with immobilised ligand; 0.1 µM): 100%

CCN(CC)CCNC(=O)c1c(C)[nH]c(/C=C2\C(=O)Nc3ccc(F)cc32)c1C
remaining activity (enzyme activity, inhibitor; 0.1 µM): 101%
